Active and inactive are the calls of the source. The calls are words filed in the database; no cut-off is given here.
Experiments:
NCI-H23 [1] = assay: Induction of apoptosis in human H23 cells at 20 uM after 24 hrs by Hoechst 33342/propidium iodide staining-based fluorescence microscopy; format: functional, cell-based
Procedure, shortened: (§1)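 H23 cells exposed to compound (0–20 μM range) for 24 h at 37 °C, then co-stained 30 min at 37 °C with 10 μM Hoechst 33342 and 10 μM PI. Scored by fluorescence microscopy: condensed or fragmented nuclei counted as apoptotic, PI-positive membrane-damaged cells counted as accidental necrotic. Results given as percentages; means ± SD of three independent experiments.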

[2] = Toxicity in human H23 cells assessed as induction of accidental necrosis at 20 uM after 24 hrs by Hoechst 33342/propidium iodide staining-based fluorescence microscopy; format: cell-based; settings: nci-h23, 24 h; procedure, shortened: as §1
[3] = Toxicity in human HK2 cells assessed as induction of accidental necrosis at 20 uM after 24 hrs by propidium iodide staining; format: cell-based; settings: hk-2, 24 h
Procedure, shortened: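 Normal human kidney HK-2 cells exposed to compound at 20 μM for 24 h. Accidental necrotic cells identified by propidium iodide staining and expressed as percentage.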

NCI-H23 [4] = assay: Cytotoxicity against human H23 cells assessed as cell viability at 20 uM after 24 hrs by MTT assay; format: functional, cell-based
Procedure, shortened: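 H23 non-small-cell lung cancer cells (RPMI 1640, 5% FBS, 2 mM L-glutamine) plated at 1.5 × 10^5 cells/mL, grown 24 h at 37 °C, then exposed to compound 24 h at 37 °C. MTT 500 μg/mL added for 4 h; formazan dissolved in DMSO, absorbance read at 570 nm. Viability given as percent of untreated control; at least three replicate cultures.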

NCI-H23 [5] = assay: Induction of intracellular ROS generation in human H23 cells at 20 uM after 6 hrs by DCFH2-DA staining based fluorescence assay; format: functional, cell-based
Procedure, shortened: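 H23 cells seeded 24 h at 37 °C, medium removed, then loaded with DCFH2-DA (10 μM final) in PBS for 30 min at 4 °C. Compound added at 20 μM and incubated 6 h at 37 °C. Fluorescence read on a microplate reader (excitation 480 nm, 530 nm band-pass). Triplicate samples, means ± SD.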

[6] = Induction of intracellular superoxide anion generation in human H23 cells at 20 uM after 6 hrs by DCFH2-DA staining based fluorescence assay in presence of dihydroethidium relative to control; format: cell-based; settings: nci-h23, 6 h
Procedure, shortened: (§2)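 Seeded cells loaded 30 min at 4 °C with 10 μM probe in PBS: HPF for hydroxyl radical, DHE for superoxide. Then 20 μM compound was added for 0−6 h at 37 °C. Plate fluorescence read at ex 490/515 nm (HPF) and ex 488/610 nm (DHE). Triplicate samples.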

NCI-H23 [7] = assay: Induction of intracellular hydroxyl radical generation in human H23 cells at 20 uM after 6 hrs by DCFH2-DA staining based fluorescence assay in presence of HPF; format: functional, cell-based; procedure, shortened: as §2
NCI-H23 [8] = assay: Induction of intracellular H2O2 generation in human H23 cells at 20 uM after 6 hrs by DCFH2-DA staining based fluorescence assay in presence of sodium pyruvate; format: functional, cell-based
Procedure, shortened: (§3)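 Seeded cells (24 h) loaded 30 min at 4 °C with 10 μM DCFH2-DA in PBS, with or without 1 mM scavenger (NAC, or sodium pyruvate for H2O2). Then 20 μM compound was added and cells incubated 0−6 h at 37 °C. Fluorescence read at ex 480 nm / 530 nm band-pass. Triplicate samples.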

NCI-H23 [9] = assay: Induction of intracellular ROS generation in human H23 cells at 20 uM after 6 hrs by DCFH2-DA staining based fluorescence assay in presence of N-acetylcysteine; format: functional, cell-based; procedure, shortened: as §3
NCI-H23 [10] = assay: Induction of ROS generation in human H23 cells assessed as apoptotic cells at 20 uM after 24 hrs by Hoechst 33342/propidium iodide staining-based fluorescence microscopy in presence of N-acetylcysteine; format: functional, cell-based
Procedure, shortened: (§4)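 Cells plated 24 h, then incubated 1 h at 37 °C with or without 1 mM NAC before 20 μM compound for 24 h. Staining used 10 μM Hoechst 33342 plus 10 μM PI for 30 min at 37 °C. Condensed or fragmented nuclei were scored as apoptotic and PI-stained nuclei as accidental necrotic, by fluorescence microscopy.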

[11] = Induction of ROS generation in human H23 cells assessed as accidental necrotic cells at 20 uM after 24 hrs by Hoechst 33342/propidium iodide staining-based fluorescence microscopy in presence of N-acetylcysteine; format: cell-based; settings: nci-h23, 24 h; procedure, shortened: as §4
[12] = Induction of accidental necrosis in human H23 cells assessed as loss of membrane integrity at 5 to 20 uM after 24 hrs by trypan blue exclusion assay; format: cell-based; settings: nci-h23, 24 h
Procedure, shortened: (§5)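 Attached cells exposed 24 h to 0−20 μM were collected into 3% FBS/PBS and fixed in absolute ethanol at −20 °C for 24 h. They were stained 40 min at 37 °C in PI buffer containing RNase A and Triton X-100. Sub-G0 fraction was taken from the flow cytometry DNA histogram. The same cells were stained with trypan blue and counted on an automated counter, with membrane-damaged cells scored as necrotic.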

NCI-H23 [13] = assay: Induction of apoptosis in human H23 cells assessed as accumulation of sub-G0 fraction after 24 hrs by propidium iodide staining-based flow cytometry; format: functional, cell-based; procedure, shortened: as §5
[14] = Toxicity in human H23 cells assessed as induction of accidental necrosis at 1 to 20 uM after 24 hrs by Hoechst 33342/propidium iodide staining-based fluorescence microscopy; format: cell-based; settings: nci-h23, 24 h
Procedure, shortened: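 H23 cells exposed to 0−20 μM compound for 24 h at 37 °C, then stained 30 min at 37 °C with 10 μM Hoechst 33342 and 10 μM PI. PI-stained, membrane-damaged cells were scored as accidental necrotic under a fluorescence microscope.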

NCI-H23 [15] = assay: Induction of apoptosis in human H23 cells at 1 to 20 uM after 24 hrs by Hoechst 33342/propidium iodide staining-based fluorescence microscopy; format: functional; procedure, shortened: as §1
NCI-H23 [16] = assay: Cytotoxicity against human H23 cells assessed as cell viability after 24 hrs by MTT assay; format: functional, cell-based
Procedure, shortened: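 H23 cells (1.5 × 10^5 cells/mL) grown 24 h at 37 °C in RPMI 1640, then exposed to 0−20 μM compound for 24 h at 37 °C. MTT (500 μg/mL) added for 4 h, formazan dissolved in DMSO, absorbance read at 570 nm. Viability expressed as percent of untreated control; at least three replicate cultures.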

NCI-H23 [17] = assay: Induction of ROS generation in human H23 cells assessed as cell viability at 20 uM after 24 hrs by MTT assay in presence of N-acetylcysteine

Row | SMILES | Activity (NCI-H23 [1]) | Activity [2] | Activity [3] | Activity (NCI-H23 [4]) | Activity (NCI-H23 [5]) | Activity [6] | Activity (NCI-H23 [7]) | Activity (NCI-H23 [8]) | Activity (NCI-H23 [9]) | Activity (NCI-H23 [10]) | Activity [11] | Activity [12] | Activity (NCI-H23 [13]) | Activity [14] | Activity (NCI-H23 [15]) | Activity (NCI-H23 [16]) | Activity (NCI-H23 [17])
1 | C/C=C(/C)C(=O)OC[C@H]1c2c(c(OC(C)=O)c(C)c(OC)c2OC(C)=O)C[C@H]2[C@H]3c4c(c(OC(C)=O)c(C)c(OC)c4OC(C)=O)C[C@@H]([C@H](C#N)N12)N3C | inactive | Non-toxic | Non-toxic | Active | inactive | – | – | – | – | – | – | – | – | – | – | – | –
2 | C/C=C(/C)C(=O)OC[C@H]1C2=C(C[C@H]3[C@H]4C5=C(C[C@@H]([C@H](C#N)N13)N4C)C(=O)C(C)=C(OC)C5=O)C(=O)C(C)=C(OC)C2=O [RENIERAMYCIN M] | – | – | 60% | – | Active | Toxic | inactive | inactive | inactive | Active | Non-toxic | 10% | Dose-dependent effect | 2.5% | 51% | Dose-dependent effect | inactive
3 | C/C=C(/C)C(=O)OC[C@H]1c2c(O)c(OC)c(C)c(OC(C)=O)c2C[C@H]2[C@H]3C4=C(C[C@@H]([C@H](C#N)N12)N3C)C(=O)C(C)=C(OC)C4=O | – | – | Non-toxic | – | Active | Non-toxic | inactive | inactive | inactive | Active | – | 1% | Dose-dependent effect | – | 46% | Dose-dependent effect | Active

— ChEMBL document CHEMBL2406950, “Replacement of a quinone by a 5-O-acetylhydroquinone abolishes the accidental necrosis inducing effect while preserving the apoptosis-inducing effect of renieramycin M on lung cancer cells” (J Nat Prod, 2013)
